Measured values reported in ChEMBL document CHEMBL1136904, “Histone deacetylase inhibitors with a primary amide zinc binding group display antitumor activity in xenograft model” (Bioorg Med Chem Lett, 2009).
Activity calls are given as the source filed them.

How the values were obtained:
[1] = tested on: HeLa; assay: Antiproliferative activity against human HeLa cells after 72 hrs by celltiter-blue cell viability assay; format: functional, cell-based
In short: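 72 h proliferation assay in HeLa cervical cancer cells, giving IC50; means of two or more experiments.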

[2] = molecular target: Histone deacetylase 1 (Homo sapiens, UniProt Q13547); assay: Inhibition of C-terminal FLAG tagged HDAC1
[3] = Intrinsic clearance in rat liver microsomes in presence of NADPH; format: ADME, Microsome
In short: (§1)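 Metabolic stability measured in liver microsomes (rat, human, dog) in the presence of NADPH. Intrinsic clearance expressed as µL/min/mg protein.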

[4] = Intrinsic clearance in human microsomes in presence of UDPGA; format: ADME, Microsome
In short: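 Glucuronidation measured in human microsomes in the presence of UDPGA. Intrinsic clearance expressed as µL/min/mg protein.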

[5] = Intrinsic clearance in dog liver microsomes in presence of NADPH; format: ADME, Canis lupus familiaris, Microsome; in short: as §1
[6] = Intrinsic clearance in human liver microsomes in presence of NADPH; format: ADME, Microsome; in short: as §1
[7] = tested on: Mus musculus; assay: Toxicity against human HCT116 cells xenografted nude mouse assessed as body weight loss at 150 mg/kg, ip administered once daily for 18 days; format: organism-based, HCT-116; set-up: dose 150 mg/kg, route intraperitoneal; settings: in vivo, 432 h
[8] = tested on: Mus musculus; assay: Toxicity in mouse assessed as mortality at 100 mg/kg, ip administered daily for 2 weeks; format: organism-based; set-up: dose 100 mg/kg, route intraperitoneal; settings: in vivo, 336 h
In short: (§2)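 Preliminary tolerability study in mice, with intraperitoneal dosing once daily for 2 weeks. The maximum tolerated dose was defined as the dose giving no mortality and body weight loss below 5%.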

[9] = tested on: HCT-116; assay: Antitumor activity against human HCT116 cells xenografted nude mouse assessed as tumor growth inhibition at 100 mg/kg, ip administered once daily for 18 days relative to control; format: functional; settings: HCT-116, ip, 432 h, route intraperitoneal, read-out: TGI
In short: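 HCT116 human colon carcinoma xenografts in nude mice, 12 per group. Dosed intraperitoneally once daily for 18 days and compared with vehicle-treated animals. Tumor growth followed over time and reported as mean ± SEM.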

[10] = molecular target: Histone deacetylase 3 (Homo sapiens, UniProt O15379); assay: Inhibition of C-terminal FLAG tagged HDAC3
[11] = molecular target: T1, Histone deacetylase 8 (Homo sapiens, UniProt Q9BY41); assay: Inhibition of His-tagged HDAC8 catalytic domain expressed in Escherichia coli
T1 sequence (Q9BY41 whole entry): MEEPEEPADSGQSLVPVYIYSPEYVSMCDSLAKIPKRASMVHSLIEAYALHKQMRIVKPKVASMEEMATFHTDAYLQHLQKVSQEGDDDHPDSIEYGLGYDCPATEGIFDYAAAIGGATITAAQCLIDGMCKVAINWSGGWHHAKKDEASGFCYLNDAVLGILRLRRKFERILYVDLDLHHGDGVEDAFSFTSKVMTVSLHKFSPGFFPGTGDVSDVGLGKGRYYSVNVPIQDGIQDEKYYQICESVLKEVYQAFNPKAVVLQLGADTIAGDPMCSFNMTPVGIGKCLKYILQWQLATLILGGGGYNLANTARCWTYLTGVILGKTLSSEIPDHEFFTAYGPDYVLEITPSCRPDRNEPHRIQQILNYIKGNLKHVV

[12] = tested on: A549; assay: Antiproliferative activity against human A549 cells after 72 hrs by celltiter-blue cell viability assay; format: functional, cell-based; settings: A549, 72 h
[13] = Toxicity in ip dosed mouse assessed as maximum tolerated dose administered daily for 2 weeks; format: organism-based; settings: in vivo; in short: as §2
[14] = tested on: Mus musculus; assay: Toxicity against human HCT116 cells xenografted nude mouse assessed as body weight loss at 100 mg/kg, ip administered once daily for 18 days; format: organism-based, HCT-116; set-up: dose 100 mg/kg, route intraperitoneal; settings: in vivo, 432 h
[15] = molecular target: Histone deacetylase 2 (Homo sapiens, UniProt Q92769); assay: Inhibition of C-terminal FLAG tagged HDAC2
[16] = tested on: Mus musculus; assay: Increase in histone acetylation in human HCT116 cells xenografted nude mouse at 100 mg/kg, ip measured for 24 hrs; format: functional, organism-based; set-up: dose 100 mg/kg; settings: HCT-116
In short: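 Target engagement in nude mice bearing HCT116 xenografts, 4 per group. Single ip dose of 100 mpk, with vehicle controls. Histone acetylation measured in tumor biopsies at time points after administration and reported as mean ± SEM.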

[17] = molecular target: Histone deacetylase 4 (Homo sapiens, UniProt P56524); assay: Inhibition of His-tagged HDAC4 catalytic domain expressed in Escherichia coli
[18] = tested on: Mus musculus; assay: Toxicity in mouse assessed as body weight loss at 100 mg/kg, ip administered daily for 2 weeks; format: organism-based; set-up: dose 100 mg/kg, route intraperitoneal; settings: in vivo, 336 h
In short: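 Preliminary MTD study in mice. Intraperitoneal dosing once daily for 2 weeks, tracking mortality and body weight loss. Tolerated dose defined as no mortality and body weight loss below 5%.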

[19] = tested on: HCT-116; assay: Antiproliferative activity against human HCT116 cells after 72 hrs by celltiter-blue cell viability assay; format: functional, cell-based; settings: HCT-116, 72 h
[20] = molecular target: T2, Protein deacetylase HDAC6 (Homo sapiens, UniProt Q9UBN7); assay: Inhibition of C-terminal FLAG tagged HDAC6
T2 sequence (Q9UBN7 whole entry): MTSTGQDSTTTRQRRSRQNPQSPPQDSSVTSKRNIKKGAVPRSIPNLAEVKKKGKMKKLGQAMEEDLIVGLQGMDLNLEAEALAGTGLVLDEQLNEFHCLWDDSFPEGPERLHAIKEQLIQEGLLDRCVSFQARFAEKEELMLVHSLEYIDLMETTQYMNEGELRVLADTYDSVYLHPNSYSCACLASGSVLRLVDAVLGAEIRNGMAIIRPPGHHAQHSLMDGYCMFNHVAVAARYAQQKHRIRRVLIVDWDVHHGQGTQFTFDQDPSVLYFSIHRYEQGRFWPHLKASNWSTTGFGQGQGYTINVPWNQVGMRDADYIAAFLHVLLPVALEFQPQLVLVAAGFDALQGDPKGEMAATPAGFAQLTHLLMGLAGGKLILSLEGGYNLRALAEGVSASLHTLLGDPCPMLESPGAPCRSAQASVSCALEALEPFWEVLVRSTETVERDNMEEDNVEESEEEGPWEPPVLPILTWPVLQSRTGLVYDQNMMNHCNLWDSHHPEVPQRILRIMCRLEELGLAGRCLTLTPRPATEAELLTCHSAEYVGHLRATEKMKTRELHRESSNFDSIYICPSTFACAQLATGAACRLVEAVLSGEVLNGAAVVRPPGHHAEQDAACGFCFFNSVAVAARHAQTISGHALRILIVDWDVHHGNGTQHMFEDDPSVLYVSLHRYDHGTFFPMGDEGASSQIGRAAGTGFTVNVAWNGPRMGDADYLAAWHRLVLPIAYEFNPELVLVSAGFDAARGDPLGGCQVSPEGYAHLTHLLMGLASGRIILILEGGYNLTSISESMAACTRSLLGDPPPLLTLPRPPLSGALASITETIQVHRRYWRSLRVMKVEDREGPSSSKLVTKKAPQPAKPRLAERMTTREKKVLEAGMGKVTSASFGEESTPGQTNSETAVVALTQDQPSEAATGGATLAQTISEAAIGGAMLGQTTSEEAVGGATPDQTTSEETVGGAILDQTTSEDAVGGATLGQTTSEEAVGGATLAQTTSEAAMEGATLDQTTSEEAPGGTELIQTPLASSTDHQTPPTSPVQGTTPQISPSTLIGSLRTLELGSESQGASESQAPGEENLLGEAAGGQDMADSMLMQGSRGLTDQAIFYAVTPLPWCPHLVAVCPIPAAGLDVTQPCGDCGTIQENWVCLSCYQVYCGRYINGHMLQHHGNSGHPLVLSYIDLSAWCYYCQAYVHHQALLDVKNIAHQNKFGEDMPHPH

Histone deacetylase 1, sequence (Q13547 whole entry): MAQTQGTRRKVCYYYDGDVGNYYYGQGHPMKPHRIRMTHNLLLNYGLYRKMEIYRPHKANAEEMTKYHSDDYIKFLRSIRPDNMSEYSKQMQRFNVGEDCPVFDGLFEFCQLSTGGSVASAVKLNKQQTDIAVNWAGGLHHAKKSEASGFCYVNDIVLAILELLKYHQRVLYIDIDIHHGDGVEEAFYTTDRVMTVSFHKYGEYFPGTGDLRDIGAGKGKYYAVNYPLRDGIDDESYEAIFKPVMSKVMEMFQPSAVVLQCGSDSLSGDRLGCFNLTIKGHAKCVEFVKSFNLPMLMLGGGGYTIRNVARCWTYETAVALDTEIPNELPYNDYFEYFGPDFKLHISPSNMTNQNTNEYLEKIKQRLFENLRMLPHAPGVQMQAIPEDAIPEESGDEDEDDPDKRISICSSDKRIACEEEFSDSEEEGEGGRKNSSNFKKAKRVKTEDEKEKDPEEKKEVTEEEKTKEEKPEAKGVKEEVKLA
Histone deacetylase 3, sequence (O15379 whole entry, the tested form may be a part): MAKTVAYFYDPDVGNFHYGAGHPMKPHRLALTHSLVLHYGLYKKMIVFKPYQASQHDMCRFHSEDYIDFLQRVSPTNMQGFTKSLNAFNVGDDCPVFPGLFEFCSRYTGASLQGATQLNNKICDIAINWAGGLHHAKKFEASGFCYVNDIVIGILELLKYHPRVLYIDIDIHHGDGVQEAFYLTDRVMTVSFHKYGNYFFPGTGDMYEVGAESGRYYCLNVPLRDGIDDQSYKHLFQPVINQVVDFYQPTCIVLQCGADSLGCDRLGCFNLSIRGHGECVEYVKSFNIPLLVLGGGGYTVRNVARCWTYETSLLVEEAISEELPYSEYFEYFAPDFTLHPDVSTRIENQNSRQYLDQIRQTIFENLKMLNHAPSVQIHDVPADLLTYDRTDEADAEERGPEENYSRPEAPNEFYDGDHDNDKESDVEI
Histone deacetylase 4, sequence (P56524 whole entry, the tested form may be a part): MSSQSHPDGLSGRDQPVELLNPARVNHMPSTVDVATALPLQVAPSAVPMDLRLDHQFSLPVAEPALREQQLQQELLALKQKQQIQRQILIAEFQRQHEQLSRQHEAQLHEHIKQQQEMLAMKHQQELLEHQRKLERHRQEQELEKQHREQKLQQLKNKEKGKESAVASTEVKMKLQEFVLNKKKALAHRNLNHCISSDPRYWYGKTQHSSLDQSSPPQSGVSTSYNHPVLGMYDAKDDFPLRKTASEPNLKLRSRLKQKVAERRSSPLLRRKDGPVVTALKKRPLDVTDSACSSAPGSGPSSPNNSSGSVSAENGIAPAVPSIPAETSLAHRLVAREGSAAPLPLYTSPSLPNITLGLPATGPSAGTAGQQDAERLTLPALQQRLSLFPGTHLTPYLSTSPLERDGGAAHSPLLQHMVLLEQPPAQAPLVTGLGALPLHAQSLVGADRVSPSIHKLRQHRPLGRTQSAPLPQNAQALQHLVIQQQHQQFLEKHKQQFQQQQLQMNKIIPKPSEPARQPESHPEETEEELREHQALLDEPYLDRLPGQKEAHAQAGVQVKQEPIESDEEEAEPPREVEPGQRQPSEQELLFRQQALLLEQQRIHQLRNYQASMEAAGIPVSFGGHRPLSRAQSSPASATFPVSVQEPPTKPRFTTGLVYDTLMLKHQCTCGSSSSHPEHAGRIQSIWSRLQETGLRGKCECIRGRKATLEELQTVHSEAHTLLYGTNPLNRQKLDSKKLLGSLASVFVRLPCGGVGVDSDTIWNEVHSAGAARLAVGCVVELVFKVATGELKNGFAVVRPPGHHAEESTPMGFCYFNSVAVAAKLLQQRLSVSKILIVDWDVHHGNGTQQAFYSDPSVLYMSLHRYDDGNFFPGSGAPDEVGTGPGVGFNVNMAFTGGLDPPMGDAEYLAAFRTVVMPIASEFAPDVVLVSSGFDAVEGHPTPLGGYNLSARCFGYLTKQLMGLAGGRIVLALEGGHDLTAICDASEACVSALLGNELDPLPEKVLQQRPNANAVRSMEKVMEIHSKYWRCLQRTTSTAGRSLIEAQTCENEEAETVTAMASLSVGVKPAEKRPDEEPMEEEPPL
Histone deacetylase 2, sequence (Q92769 whole entry): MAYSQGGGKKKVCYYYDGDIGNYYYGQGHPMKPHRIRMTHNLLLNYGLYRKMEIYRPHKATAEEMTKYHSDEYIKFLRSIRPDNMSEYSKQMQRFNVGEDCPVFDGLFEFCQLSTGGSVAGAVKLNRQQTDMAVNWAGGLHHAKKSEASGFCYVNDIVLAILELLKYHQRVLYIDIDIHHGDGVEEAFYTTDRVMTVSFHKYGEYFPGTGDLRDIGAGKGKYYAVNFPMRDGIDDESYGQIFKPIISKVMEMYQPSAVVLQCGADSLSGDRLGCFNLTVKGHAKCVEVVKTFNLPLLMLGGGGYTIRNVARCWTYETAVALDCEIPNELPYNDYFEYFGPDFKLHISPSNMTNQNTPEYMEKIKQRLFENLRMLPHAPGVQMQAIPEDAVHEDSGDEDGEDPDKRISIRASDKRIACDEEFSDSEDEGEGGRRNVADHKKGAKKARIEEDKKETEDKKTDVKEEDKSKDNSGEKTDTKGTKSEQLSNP

IC50 [1] [nM] | IC50 [2] [nM] | SMILES | also measured
12000 | 480 | COc1ccc2[nH]c(C)c(CC(=O)N[C@@H](CCCCCC(=O)NC(C)C)c3ncc(-c4ccc5ccccc5c4)[nH]3)c2c1 | 
> 25000 | 40 | CN1CC[C@H](C(=O)N[C@@H](CCCCCC(=O)O)c2ncc(-c3ccc4ccccc4c3)[nH]2)C1 | 
8000 | 47 | COc1ccc2[nH]c(C)c(CC(=O)N[C@@H](CCCCCC(=O)NS(C)(=O)=O)c3ncc(-c4ccc5ccccc5c4)[nH]3)c2c1 | 
4700 | 350 | COc1ccc2[nH]c(C)c(CC(=O)N[C@@H](CCCCCC(=O)Nc3nncs3)c3ncc(-c4ccc5ccccc5c4)[nH]3)c2c1 | 
5900 | 200 | COc1ccc2[nH]c(C)c(CC(=O)N[C@@H](CCCCCC(=O)Nc3ccccc3)c3ncc(-c4ccc5ccccc5c4)[nH]3)c2c1 | 
26400 | 220 | CN(C)S(=O)(=O)N[C@@H](CCCCCC(=O)O)c1ncc(-c2ccc3ccccc3c2)[nH]1 | 
1700 | 120 | CNC(=O)CCCCC[C@H](NC(=O)Cc1c(C)[nH]c2ccc(OC)cc12)c1ncc(-c2ccc3ccccc3c2)[nH]1 | 
180 | 3 | COc1ccc2[nH]c(C)c(CC(=O)N[C@@H](CCCCCC(=O)NO)c3ncc(-c4ccc5ccccc5c4)[nH]3)c2c1 | 
 | 27 | COc1ccc2[nH]c(C)c(CC(=O)N[C@@H](CCCCCC(C)=O)c3ncc(-c4ccccc4)[nH]3)c2c1 | 
6860 | 19 | O=C(O)CCCCC[C@H](NS(=O)(=O)c1ccccc1[N+](=O)[O-])c1ncc(-c2ccc3ccccc3c2)[nH]1 | 
3800 | 170 | COc1ccc2[nH]c(C)c(CC(=O)N[C@@H](CCCCCC(=O)N(C)C)c3ncc(-c4ccc5ccccc5c4)[nH]3)c2c1 | 
390 | 28 | COc1ccc2[nH]c(C)c(CC(=O)N[C@@H](CCCCCC(=O)O)c3ncc(-c4ccc5ccccc5c4)[nH]3)c2c1 | microsomal CLint [3]: 177 µL/min/mg; microsomal CLint [4]: 24 µL/min/mg; microsomal CLint [5]: 3 µL/min/mg; microsomal CLint [6]: 9 µL/min/mg
6800 | 1000 | COc1ccc2[nH]c(C)c(CC(=O)N[C@@H](CCCCCC(=O)NCc3ccccc3)c3ncc(-c4ccc5ccccc5c4)[nH]3)c2c1 | 
35000 | 35 | CN1CCC(C(=O)N[C@@H](CCCCCC(=O)O)c2ncc(-c3ccc4ccccc4c3)[nH]2)CC1 | 
2700 | 66 | CCNC(=O)CCCCC[C@H](NC(=O)Cc1c(C)[nH]c2ccc(OC)cc12)c1ncc(-c2ccc3ccccc3c2)[nH]1 | 
> 25000 | 73 | CN1CC[C@@H](C(=O)N[C@@H](CCCCCC(=O)O)c2ncc(-c3ccc4ccccc4c3)[nH]2)C1 | 
660 | 34 | CONC(=O)CCCCC[C@H](NC(=O)Cc1c(C)[nH]c2ccc(OC)cc12)c1ncc(-c2ccc3ccccc3c2)[nH]1 | 
33500 | 94 | COc1ccc2[nH]c(C)c(CC(=O)N[C@@H](CCCCCC(=O)NS(=O)(=O)C(F)(F)F)c3ncc(-c4ccc5ccccc5c4)[nH]3)c2c1 | 
1340 | 110 | COc1ccc2[nH]c(C)c(CC(=O)N[C@@H](CCCCCC(=O)Nc3ccccc3N)c3ncc(-c4ccc5ccccc5c4)[nH]3)c2c1 | 
 |  | O=C(CCCCCCC(=O)Nc1ccccc1)NO [VORINOSTAT] | Activity [7]: < 5%
200 | 27 | CCC(=O)CCCCC[C@H](NC(=O)Cc1c(C)[nH]c2ccc(OC)cc12)c1ncc(-c2ccc3ccccc3c2)[nH]1 | 
5800 | 23 | O=C(O)CCCCC[C@H](NC(=O)c1cncs1)c1ncc(-c2ccc3ccccc3c2)[nH]1 | 

SMILES | IC50 [1] [nM] | IC50 [2] [nM] | also measured
CCC(=O)CCCCC[C@@H]1NC(=O)[C@H]2CCCCN2C(=O)[C@H]([C@@H](C)CC)NC(=O)[C@H](Cc2cn(OC)c3ccccc23)NC1=O [APICIDIN] | 290 |  | 
COc1ccc2[nH]c(C)c(CC(=O)N[C@@H](CCCCCC(N)=O)c3ncc(-c4ccc5ccccc5c4)[nH]3)c2c1 | 440 |  | Activity [8]: Non-toxic; inhibition in vivo at 100 mg/kg [9]: 29%; IC50 [10]: 250 nM; IC50 [11]: > 5000 nM; IC50 [12]: 3560 nM; MTD at 336 h [13]: 100 mg/kg; Activity [14]: < 5%; IC50 [15]: 160 nM; Activity [16]: Active; IC50 [17]: > 10000 nM; Activity [18]: < 5%; IC50 [19]: 860 nM; IC50 [20]: 120 nM
